According to article PMC4138289 (Nature chemical biology, 2014):
One block for each compound: values may come before it.

Columns and labels:
[1] = test system: mouse spleen proteomes; test: in vivo proteome reactivity, gel-based ABPP of mouse spleen; conditions: mice, 10 or 20 mg/kg, i.p., 1 hr
Outline: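 C57BL/6 mice dosed i.p. in saline/EtOH/DMSO/Cremophor EL 17:1:1:1 (10 μL g−1). Inhibitor (20 mg/kg) or vehicle for 1 hr, then probe (10 or 20 mg/kg) for 1 hr; isoflurane, cervical dislocation. Tissues were DPBS-washed and bead-homogenized, spun at 1,500 × g, then 100,000 × g for 45 min (membrane/cytosolic) and set to 2 mg/mL. Rhodamine-azide click, SDS-PAGE, in-gel fluorescence.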

[2] = test system: proteomes of cancer cell lines; test: in situ proteomic reactivity by gel-based ABPP in cancer cells; format: cell-based, human; conditions: in situ treatment with 1 μM probe, cancer cells (SW620 and others)
[3] = cytotoxicity, Sulforhodamine B assay, EGFR-independent cell lines; format: cell-based; conditions: human (MDA-MB-435S, SW620), mouse (NIH3T3)
[4] = time course of compound concentrations in A431 cells; format: in vitro ADME, human; conditions: relative cellular concentrations

Compound: C#Cc1cccc(Oc2ccc(-c3nn([C@@H]4CCCN(C(=O)C=C)C4)c4ncnc(N)c34)cc2)c1 [Probe 4]
in vivo proteomic reactivity [1]: higher proteomic reactivity than probe 6

Compound: C#CCOc1cc2ncnc(Nc3ccc(F)c(Cl)c3)c2cc1NC(=O)CCCN(C)C [Probe 13]
time-dependent proteomic reactivity [2]: Negligible time-dependent proteomic reactivity

stability / accumulation of compound in cells [4]: more prolonged accumulation in cells
Compound: CN(C)C/C=C/C(=O)Nc1cc2c(Nc3ccc(F)c(Cl)c3)ncnc2cc1O[C@H]1CCOC1 [afatinib, reference compound]
IC50 at 72 h [3]: 700 to 2200 nM
